Laboratory results as given in ChEMBL document CHEMBL3864121, “Development of ebsulfur analogues as potent antibacterials against methicillin-resistant Staphylococcus aureus” (Bioorg Med Chem, 2016).
Values after ≈ are worked out from the molar mass of the structure shown.

Legend:
Staphylococcus aureus [1] = experiment: Antibacterial activity against methicillin-sensitive Staphylococcus aureus ATCC 6538 measured after overnight incubation by broth double-dilution method; type: functional
Procedure, shortened: (§1)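 MIC by broth double-dilution in liquid Mueller-Hinton medium. Values are reported in µg/mL.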

Staphylococcus aureus [2] = experiment: Antibacterial activity against methicillin-sensitive Staphylococcus aureus ATCC 25923 measured after overnight incubation by broth double-dilution method; type: functional; procedure, shortened: as §1
Staphylococcus aureus [3] = experiment: Antibacterial activity against methicillin-sensitive Staphylococcus aureus ATCC 29213 measured after overnight incubation by broth double-dilution method; type: functional; procedure, shortened: as §1
Staphylococcus aureus [4] = experiment: Antibacterial activity against methicillin-resistant Staphylococcus aureus ATCC 33591 measured after overnight incubation by broth double-dilution method; type: functional; procedure, shortened: as §1
Staphylococcus aureus [5] = experiment: Antibacterial activity against methicillin-resistant Staphylococcus aureus 1 measured after overnight incubation by broth double-dilution method; type: functional; procedure, shortened: as §1
Staphylococcus aureus [6] = experiment: Antibacterial activity against methicillin-resistant Staphylococcus aureus 2 measured after overnight incubation by broth double-dilution method; type: functional; procedure, shortened: as §1
Staphylococcus aureus [7] = experiment: Antibacterial activity against methicillin-resistant Staphylococcus aureus BRS3 measured after overnight incubation by broth double-dilution method; type: functional; procedure, shortened: as §1
Staphylococcus aureus [8] = experiment: Antibacterial activity against methicillin-resistant Staphylococcus aureus C1 measured after overnight incubation by broth double-dilution method; type: functional; procedure, shortened: as §1
Staphylococcus aureus [9] = experiment: Antibacterial activity against methicillin-resistant Staphylococcus aureus C2 measured after overnight incubation by broth double-dilution method; type: functional; procedure, shortened: as §1
Staphylococcus aureus [10] = experiment: Antibacterial activity against methicillin-resistant Staphylococcus aureus C7 measured after overnight incubation by broth double-dilution method; type: functional; procedure, shortened: as §1
Staphylococcus aureus [11] = experiment: Antibacterial activity against methicillin-resistant Staphylococcus aureus C14 measured after overnight incubation by broth double-dilution method; type: functional; procedure, shortened: as §1
Staphylococcus aureus [12] = experiment: Antibacterial activity against methicillin-resistant Staphylococcus aureus C16 measured after overnight incubation by broth double-dilution method; type: functional; procedure, shortened: as §1
Staphylococcus aureus [13] = experiment: Antibacterial activity against methicillin-resistant Staphylococcus aureus C19 measured after overnight incubation by broth double-dilution method; type: functional; procedure, shortened: as §1
Staphylococcus aureus [14] = experiment: Antibacterial activity against methicillin-resistant Staphylococcus aureus G1 measured after overnight incubation by broth double-dilution method; type: functional; procedure, shortened: as §1
Staphylococcus aureus [15] = experiment: Antibacterial activity against methicillin-resistant Staphylococcus aureus G6 measured after overnight incubation by broth double-dilution method; type: functional; procedure, shortened: as §1
Staphylococcus aureus [16] = experiment: Antibacterial activity against methicillin-resistant Staphylococcus aureus G12 measured after overnight incubation by broth double-dilution method; type: functional; procedure, shortened: as §1
Staphylococcus aureus [17] = experiment: Antibacterial activity against methicillin-resistant Staphylococcus aureus G14 measured after overnight incubation by broth double-dilution method; type: functional; procedure, shortened: as §1
Staphylococcus aureus [18] = experiment: Antibacterial activity against methicillin-resistant Staphylococcus aureus NRS4 measured after overnight incubation by broth double-dilution method; type: functional; procedure, shortened: as §1
Staphylococcus aureus [19] = experiment: Antibacterial activity against methicillin-resistant Staphylococcus aureus NRS51 measured after overnight incubation by broth double-dilution method; type: functional; procedure, shortened: as §1
Staphylococcus aureus [20] = experiment: Antibacterial activity against methicillin-resistant Staphylococcus aureus NRS77 measured after overnight incubation by broth double-dilution method; type: functional; procedure, shortened: as §1
Staphylococcus aureus [21] = experiment: Antibacterial activity against methicillin-resistant Staphylococcus aureus S14 measured after overnight incubation by broth double-dilution method; type: functional; procedure, shortened: as §1
Staphylococcus aureus [22] = experiment: Antibacterial activity against methicillin-resistant Staphylococcus aureus S17 measured after overnight incubation by broth double-dilution method; type: functional; procedure, shortened: as §1
Staphylococcus aureus [23] = experiment: Antibacterial activity against methicillin-resistant Staphylococcus aureus S22 measured after overnight incubation by broth double-dilution method; type: functional; procedure, shortened: as §1
Staphylococcus aureus [24] = experiment: Antibacterial activity against methicillin-resistant Staphylococcus aureus S24 measured after overnight incubation by broth double-dilution method; type: functional; procedure, shortened: as §1
Staphylococcus aureus [25] = experiment: Antibacterial activity against methicillin-resistant Staphylococcus aureus USA100 measured after overnight incubation by broth double-dilution method; type: functional; procedure, shortened: as §1
Staphylococcus aureus [26] = experiment: Antibacterial activity against methicillin-resistant Staphylococcus aureus USA200 measured after overnight incubation by broth double-dilution method; type: functional; procedure, shortened: as §1
Staphylococcus aureus [27] = experiment: Antibacterial activity against methicillin-resistant Staphylococcus aureus USA300 measured after overnight incubation by broth double-dilution method; type: functional; procedure, shortened: as §1
Staphylococcus aureus [28] = experiment: Antibacterial activity against methicillin-resistant Staphylococcus aureus USA600 measured after overnight incubation by broth double-dilution method; type: functional; procedure, shortened: as §1
[29] = tested on: Staphylococcus epidermidis; experiment: Antibacterial activity against Staphylococcus epidermidis ATCC 35984 measured after overnight incubation by broth double-dilution method; type: functional; conditions: RP62A
Procedure, shortened: (§2)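 MIC by broth double-dilution in Mueller-Hinton medium. Re-testing at the time-kill inoculum used 1×10^6 CFU/mL.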

Enterococcus faecalis [30] = experiment: Antibacterial activity against Enterococcus faecalis ATCC 29212 measured after overnight incubation by broth double-dilution method; type: functional; procedure, shortened: as §2
Enterococcus faecalis [31] = experiment: Antibacterial activity against Enterococcus faecalis ATCC 49533 measured after overnight incubation by broth double-dilution method; type: functional; procedure, shortened: as §2
Enterococcus faecium = experiment: Antibacterial activity against Enterococcus faecium BM4105-RF measured after overnight incubation by broth double-dilution method; type: functional; procedure, shortened: as §1
Enterococcus = experiment: Antibacterial activity against Vancomycin-resistant Enterococcus measured after overnight incubation by broth double-dilution method; type: functional; procedure, shortened: as §1
Listeria monocytogenes = experiment: Antibacterial activity against Listeria monocytogenes ATCC 19115 measured after overnight incubation by broth double-dilution method; type: functional; procedure, shortened: as §2
[32] = tested on: Mycolicibacterium smegmatis; experiment: Antibacterial activity against Mycobacterium smegmatis MC2-155 measured after overnight incubation by broth double-dilution method; type: functional; conditions: str. MC2 155; procedure, shortened: as §1
Staphylococcus aureus [33] = experiment: Antibiofilm activity against methicillin-sensitive Staphylococcus aureus ATCC 6538 assessed as reduction of biofilm at […] measured after 24 hrs by crystal violet staining based method relative to control; type: functional; parameters: scale not given: the % may be the effect or the level left
[34] = tested on: Staphylococcus epidermidis; experiment: Antibiofilm activity against Staphylococcus epidermidis ATCC 35984 assessed as reduction of biofilm at […] measured after 24 hrs by crystal violet staining based method relative to control; type: functional, RP62A; parameters: scale not given: the % may be the effect or the level left
[35] = Cytotoxicity against HEK293 cells assessed as cell death up to 10 ug/ml measured after 24 hrs by resazurin dye-based fluorescence analysis relative to untreated control; type: toxicity; conditions: human, hek293, 24 h
[36] = Solubility of compound in Muller-Hinton medium; type: physicochemical

## CC(C)c1ccc(-n2sc3ccccc3c2=O)cc1
Staphylococcus aureus [1]
  MIC: 2 µg/mL (≈ 7.42 µM)
Staphylococcus aureus [2]
  MIC: 2 µg/mL (≈ 7.42 µM)
Staphylococcus aureus [3]
  MIC: ≤ 0.25 µg/mL
Staphylococcus aureus [4]
  MIC: ≤ 0.25 µg/mL
Staphylococcus aureus [5]
  MIC: ≤ 0.25 µg/mL
Staphylococcus aureus [6]
  MIC: 1 µg/mL (≈ 3.71 µM)
Staphylococcus aureus [7]
  MIC: 2 µg/mL (≈ 7.42 µM)
Staphylococcus aureus [8]
  MIC: ≤ 0.25 µg/mL
Staphylococcus aureus [9]
  MIC: 0.5 µg/mL (≈ 1.86 µM)
Staphylococcus aureus [10]
  MIC: 0.5 µg/mL (≈ 1.86 µM)
Staphylococcus aureus [11]
  MIC: 1 µg/mL (≈ 3.71 µM)
Staphylococcus aureus [12]
  MIC: 1 µg/mL (≈ 3.71 µM)
Staphylococcus aureus [13]
  MIC: 0.5 µg/mL (≈ 1.86 µM)
Staphylococcus aureus [14]
  MIC: ≤ 0.25 µg/mL
Staphylococcus aureus [15]
  MIC: 0.5 µg/mL (≈ 1.86 µM)
Staphylococcus aureus [16]
  MIC: 1 µg/mL (≈ 3.71 µM)
Staphylococcus aureus [17]
  MIC: 1 µg/mL (≈ 3.71 µM)
Staphylococcus aureus [18]
  MIC: 2 µg/mL (≈ 7.42 µM)
Staphylococcus aureus [19]
  MIC: 0.5 µg/mL (≈ 1.86 µM)
Staphylococcus aureus [20]
  MIC: 1 µg/mL (≈ 3.71 µM)
Staphylococcus aureus [21]
  MIC: ≤ 0.25 µg/mL
Staphylococcus aureus [22]
  MIC: ≤ 0.25 µg/mL
Staphylococcus aureus [23]
  MIC: 0.5 µg/mL (≈ 1.86 µM)
Staphylococcus aureus [24]
  MIC: ≤ 0.25 µg/mL
Staphylococcus aureus [25]
  MIC: 0.5 µg/mL (≈ 1.86 µM)
Staphylococcus aureus [26]
  MIC: 1 µg/mL (≈ 3.71 µM)
Staphylococcus aureus [27]
  MIC: 2 µg/mL (≈ 7.42 µM)
Staphylococcus aureus [28]
  MIC: 1 µg/mL (≈ 3.71 µM)
[29]
  MIC: 0.25 µg/mL (≈ 0.928 µM)
Enterococcus faecalis [30]
  MIC: 15.6 µg/mL (≈ 57.9 µM)
Enterococcus faecalis [31]
  MIC: 62.5 µg/mL (≈ 232 µM)
Enterococcus faecium
  MIC: 15.6 µg/mL (≈ 57.9 µM)
Enterococcus
  MIC: ≤ 0.25 µg/mL
Listeria monocytogenes
  MIC: 0.5 µg/mL (≈ 1.86 µM)
[32]
  MIC: 0.5 µg/mL (≈ 1.86 µM)
Staphylococcus aureus [33]
  Activity: 50%
[34]
  Activity: 50 - 60%
[35]
  Activity: > 20%

## O=c1c2ccccc2sn1-c1ccccn1
Staphylococcus aureus [1]
  MIC: 7.8 µg/mL (≈ 34.2 µM)
Staphylococcus aureus [2]
  MIC: 7.8 µg/mL (≈ 34.2 µM)
Staphylococcus aureus [3]
  MIC: 7.8 µg/mL (≈ 34.2 µM)
Staphylococcus aureus [4]
  MIC: 3.9 µg/mL (≈ 17.1 µM)
Staphylococcus aureus [5]
  MIC: 15.6 µg/mL (≈ 68.3 µM)
Staphylococcus aureus [6]
  MIC: 7.8 µg/mL (≈ 34.2 µM)
Staphylococcus aureus [7]
  MIC: 15.6 µg/mL (≈ 68.3 µM)
Staphylococcus aureus [8]
  MIC: 3.9 µg/mL (≈ 17.1 µM)
Staphylococcus aureus [9]
  MIC: 7.8 µg/mL (≈ 34.2 µM)
Staphylococcus aureus [10]
  MIC: 7.8 µg/mL (≈ 34.2 µM)
Staphylococcus aureus [11]
  MIC: 7.8 µg/mL (≈ 34.2 µM)
Staphylococcus aureus [12]
  MIC: 7.8 µg/mL (≈ 34.2 µM)
Staphylococcus aureus [13]
  MIC: 7.8 µg/mL (≈ 34.2 µM)
Staphylococcus aureus [14]
  MIC: 7.8 µg/mL (≈ 34.2 µM)
Staphylococcus aureus [15]
  MIC: 7.8 µg/mL (≈ 34.2 µM)
Staphylococcus aureus [16]
  MIC: 7.8 µg/mL (≈ 34.2 µM)
Staphylococcus aureus [17]
  MIC: 7.8 µg/mL (≈ 34.2 µM)
Staphylococcus aureus [18]
  MIC: 15.6 µg/mL (≈ 68.3 µM)
Staphylococcus aureus [19]
  MIC: 7.8 µg/mL (≈ 34.2 µM)
Staphylococcus aureus [20]
  MIC: 15.6 µg/mL (≈ 68.3 µM)
Staphylococcus aureus [21]
  MIC: 2 µg/mL (≈ 8.76 µM)
Staphylococcus aureus [22]
  MIC: 7.8 µg/mL (≈ 34.2 µM)
Staphylococcus aureus [23]
  MIC: 7.8 µg/mL (≈ 34.2 µM)
Staphylococcus aureus [24]
  MIC: 7.8 µg/mL (≈ 34.2 µM)
Staphylococcus aureus [25]
  MIC: 7.8 µg/mL (≈ 34.2 µM)
Staphylococcus aureus [26]
  MIC: 7.8 µg/mL (≈ 34.2 µM)
Staphylococcus aureus [27]
  MIC: 7.8 µg/mL (≈ 34.2 µM)
Staphylococcus aureus [28]
  MIC: 15.6 µg/mL (≈ 68.3 µM)
[29]
  MIC: 3.9 µg/mL (≈ 17.1 µM)
Enterococcus faecalis [30]
  MIC: > 125 µg/mL
Enterococcus faecalis [31]
  MIC: > 125 µg/mL
Enterococcus faecium
  MIC: > 125 µg/mL
Enterococcus
  MIC: 7.8 µg/mL (≈ 34.2 µM)
Listeria monocytogenes
  MIC: 7.8 µg/mL (≈ 34.2 µM)
[32]
  MIC: 7.8 µg/mL (≈ 34.2 µM)
[36]
  solubility: Soluble
